Calls of active or inactive are those of the source. The rule behind the calls is not given here.

Format in all cases: functional, cell membranes
The target in assay [1] is P2Y purinoceptor 1 (Meleagris gallopavo) (UniProt P49652). Nature of the assay: In vitro agonist activity at P2Y1 receptor in turkey erythrocyte membranes; No effect at 100 uM.
Assay [2] shares this target. Nature of the assay: Antagonist activity for inhibition of PLC elicited by 10 nM 2-MeSADP at P2Y purinoceptor 1 in the turkey erythrocyte membranes; No effect, low potency. In a few lines: (§1)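 [3H]inositol-labeled turkey erythrocyte ghosts in pH 7.0 Hepes medium with 1 μM GTPγS were incubated 5 min at 30 °C with test nucleotide plus 10 nM 2-MeSADP. Total [3H]inositol phosphates were separated by anion-exchange. […] Maximal inhibition is 100 minus residual stimulation at the highest concentration; n = 3 unless stated. "No effect" means none at 100 μM.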

Assay [3] deals with T1, P2Y purinoceptor 1 (Meleagris gallopavo, UniProt P49652). In words: Concentration at which 50% of the maximal effect (stimulation of PLC at P2Y1 receptor in the turkey erythrocyte membranes) is reached.
T1 sequence (P49652 whole entry): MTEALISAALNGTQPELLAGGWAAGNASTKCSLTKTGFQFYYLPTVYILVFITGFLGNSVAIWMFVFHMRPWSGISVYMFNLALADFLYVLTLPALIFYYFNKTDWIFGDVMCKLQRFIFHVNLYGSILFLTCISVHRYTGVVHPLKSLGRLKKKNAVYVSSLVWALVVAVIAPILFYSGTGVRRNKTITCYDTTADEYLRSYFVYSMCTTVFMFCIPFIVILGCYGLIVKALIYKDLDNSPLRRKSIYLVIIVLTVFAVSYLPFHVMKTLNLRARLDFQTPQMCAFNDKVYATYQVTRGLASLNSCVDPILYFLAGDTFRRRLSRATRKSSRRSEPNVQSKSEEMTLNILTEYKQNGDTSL
Assay [4] has as its target T1, P2Y purinoceptor 1. Nature of the assay: In vitro antagonist activity at P2Y1 receptor in turkey erythrocyte membranes. Put shortly:
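[3H]inositol-labeled turkey erythrocyte ghosts in pH 7.0 Hepes medium with 1 μM GTPγS were incubated 5 min at 30 °C with test nucleotide plus 10 nM 2-MeSADP. Total [3H]inositol phosphates were separated by anion-exchange. Maximal inhibition is 100 minus residual stimulation at the highest concentration; n = 3 unless stated. "No effect" means none at 100 μM.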

Assay [5] deals with P2Y purinoceptor 1 (Meleagris gallopavo) (UniProt P49652). In words: Agonist activity for stimulation of PLC at P2Y purinoceptor 1 in the turkey erythrocyte membranes.
Assay [6] has the same target. In words: Antagonist activity for inhibition of PLC elicited by 10 nM 2-MeSADP at P2Y purinoceptor 1 in turkey erythrocyte membranes. Put shortly:
as §1

Assay [7] shares this target. Nature of the assay: Antagonist activity for inhibition of PLC elicited by 10 nM 2-MeSADP at P2Y purinoceptor 1 in the turkey erythrocyte membranes; No effect. In a few lines:
as §1

The target in assay [8] is T1, P2Y purinoceptor 1. In words: Concentration at which 50% of the maximal effect (stimulation of PLC at P2Y1 receptor in the turkey erythrocyte membranes) is reached; Low potency agonist.

P2Y purinoceptor 1 (Meleagris gallopavo), sequence (P49652 whole entry): as above

Take `CNc1ncnc2c1ncn2[C@H]1C[C@@H]2OP(=O)(O)OP(=O)(O)OC[C@H]2O1`: in assay [1], the Increase result was “inactive”. In addition, the inhibition (as a rule, the change of the read-out against control, counted positive when it falls) in assay [2] is “inactive”.
In the case of `Nc1ncnc2c1ncn2[C@@H]1O[C@H](COP(=O)(O)O)[C@@H](OP(=O)(O)O)[C@H]1O`, the midpoint of the response on P2Y purinoceptor 1 [3], the EC50, lay at 2.34 µM. Moreover, the IC50 (commonly the midpoint of a concentration-inhibition curve) against P2Y purinoceptor 1 [4] was 14.9 µM. The Increase in assay [5] worked out at 44%. Moreover, the inhibition in assay [6] worked out at 56%.
On to `C=CCSc1nc(NC)c2ncn([C@H]3C[C@H](OP(=O)(O)O)[C@@H](COP(=O)(O)O)O3)c2n1`, for which, on P2Y purinoceptor 1 [4], the midpoint of inhibition, the IC50, lay at 0.475 µM. Moreover, in assay [1], the Increase result was “inactive”. The same compound showed an inhibition in assay [6] of 97%.
For the compound `O=c1ccn([C@H]2C[C@H](OP(=O)(O)O)[C@@H](COP(=O)(O)O)O2)c(=O)[nH]1`, in assay [1], the Increase entry was “inactive”. Besides, the inhibition result in assay [7] is “inactive”.
On to `CNc1nc(N)nc2c1ncn2[C@H]1C[C@H](OP(=O)(O)O)[C@@H](COP(=O)(O)O)O1`, for which the IC50 at P2Y purinoceptor 1 [4] turned out to be 1.85 µM. The compound also showed an Increase in assay [5] of 4%. In addition, the inhibition in assay [6] was found to be 96%.
For `CSc1nc2c(N)ncnc2n1[C@H]1C[C@H](OP(=O)(O)O)[C@@H](COP(=O)(O)O)O1`, the Increase entry in assay [1] is “inactive”. The inhibition entry in assay [2] is “inactive”.
As to `CSc1nc(N)c2ncn([C@H]3C[C@H](OP(=O)(O)O)[C@@H](COP(=O)(O)O)O3)c2n1`, the half-inhibitory concentration (IC50) on P2Y purinoceptor 1 [4] was 1.89 µM. The Increase in assay [5] is 22%. Also, the inhibition in assay [6] turned out to be 78%.
For `Nc1ncnc2c1ncn2[C@@H]1C[C@H](COP(=O)(O)O)[C@@H](OP(=O)(O)O)C1`, it took 7.21 µM to reach a half-maximal effect on P2Y purinoceptor 1 [3] (EC50). On P2Y purinoceptor 1 [4], this compound displayed an IC50 of 2.53 µM. The same compound came in with an Increase in assay [5] of 27%. In assay [6], this compound gave an inhibition of 73%.
As for `CONc1ncnc2c1ncn2[C@H]1C[C@H](OP(=O)(O)O)[C@@H](COP(=O)(O)O)O1`, the IC50 against P2Y purinoceptor 1 [4] was over 100 µM. The Increase entry in assay [1] was “inactive”. The inhibition entry in assay [2] was “inactive”.
As to `[N-]=[N+]=N[C@H]1[C@@H](OP(=O)(O)O)[C@H](n2cnc3c(N)ncnc32)O[C@@H]1COP(=O)(O)OP(=O)(O)OP(=O)(O)O`, the EC50 (in general, the midpoint of the concentration-response curve) at P2Y purinoceptor 1 [8] is given as “Partial agonist”. This compound yielded an Increase in assay [5] of 49%. Further, the inhibition entry in assay [2] is “inactive”.
`CNc1ccnc2c1ncn2[C@H]1C[C@H](OP(=O)(O)O)[C@@H](COP(=O)(O)O)O1`: the IC50 at P2Y purinoceptor 1 [4] is 0.904 µM. Further, the Increase entry in assay [1] is “inactive”. In assay [6], this compound yielded an inhibition of 96%.
With `COc1nc2c(N)ncnc2n1[C@H]1C[C@H](OP(=O)(O)O)[C@@H](COP(=O)(O)O)O1`, the Increase result in assay [1] is “inactive”. In addition, the inhibition result in assay [7] is “inactive”.
The compound `CCSc1nc(N)c2ncn([C@H]3C[C@H](OP(=O)(O)O)[C@@H](COP(=O)(O)O)O3)c2n1` showed an EC50 on P2Y purinoceptor 1 [3] of 1.98 µM. The compound also displayed an IC50 against P2Y purinoceptor 1 [4] of 4.59 µM. Further, the Increase in assay [5] worked out at 16%. This compound also had an inhibition in assay [6] of 84%.
For the compound `Nc1ccn([C@H]2C[C@H](OP(=O)(O)O)[C@@H](COP(=O)(O)O)O2)c(=O)n1`, in assay [1], the Increase result was “inactive”. Further, in assay [7], the inhibition result was “inactive”.
On P2Y purinoceptor 1 [3], `CNc1ncnc2c1ncn2[C@H]1C[C@@H]2OP(=O)(O)OP(=O)(O)OP(=O)(O)OP(=O)(O)OC[C@H]2O1` gave a concentration giving a half-maximal response (EC50) of 0.02 µM. The compound also came in with a 50% inhibitory concentration (IC50) on P2Y purinoceptor 1 [4] of 0.158 µM. The Increase in assay [5] came out at 14%. In assay [6], this compound yielded an inhibition of 87%.
`Nc1ncnc2c1ncn2[C@@H]1CO[C@H](COP(=O)(O)O)[C@@H](OP(=O)(O)O)C1` showed an EC50 at P2Y purinoceptor 1 [3] of 2.99 µM. The Increase in assay [5] was 100%. In addition, in assay [7], the inhibition entry was “inactive”.
`Cc1cn([C@H]2C[C@H](OP(=O)(O)O)[C@@H](COP(=O)(O)O)O2)c(=O)[nH]c1=O`: the Increase entry in assay [1] was “inactive”. Further, the inhibition entry in assay [7] was “inactive”.
As to `COP(=O)(O)OC[C@H]1O[C@@H](n2cnc3c(N)ncnc32)C[C@@H]1OP(=O)(O)OC`, the Increase result in assay [1] is “inactive”. Besides, the inhibition entry in assay [7] was “inactive”.
For `Nc1nc(Cl)nc2c1ncn2[C@H]1C[C@H](OP(=O)(O)O)[C@@H](COP(=O)(O)O)O1`, the Increase in assay [5] came out at 19%. The inhibition in assay [6] is 80%.
As to `[N-]=[N+]=N[C@H]1[C@@H](OP(=O)(O)O)[C@H](n2cnc3c(N)ncnc32)O[C@@H]1COP(=O)(O)O`, the concentration giving a half-maximal response (EC50) entry on P2Y purinoceptor 1 [8] is given as “Partial agonist”. Further, the Increase in assay [5] worked out at 46%. Besides, the inhibition result in assay [7] is “inactive”.
On P2Y purinoceptor 1 [4], `Cc1nc2c(N)ncnc2n1[C@H]1C[C@H](OP(=O)(O)O)[C@@H](COP(=O)(O)O)O1` gave an IC50 of 75.1 µM. Further, in assay [1], the Increase result is “inactive”. Moreover, the inhibition in assay [6] was found to be 53%.
On to `CCCSc1nc(N)c2ncn([C@H]3C[C@H](OP(=O)(O)O)[C@@H](COP(=O)(O)O)O3)c2n1`, for which the EC50 at P2Y purinoceptor 1 [3] was determined as 1.71 µM. This compound yielded an Increase in assay [5] of 53%. The compound also showed an inhibition in assay [6] of 46%.
In assay [5], `Nc1ncnc2c1ncn2[C@H]1C[C@H](OP(=O)(O)O)[C@@H](COP(=O)(O)O)O1` yielded an Increase of 12%. This compound displayed an inhibition in assay [6] of 87%.
At P2Y purinoceptor 1 [4], `CNc1nc(Cl)nc2c1ncn2[C@H]1C[C@H](OP(=O)(O)O)[C@@H](COP(=O)(O)O)O1` returned an IC50 of 0.206 µM. The Increase entry in assay [1] is “inactive”. Also, the inhibition in assay [6] was determined as 95%.
For the compound `Nc1ncnc2c1ncn2[C@H]1C[C@H](O)[C@@H](COP(=O)(O)O)[S+]1[O-]` (stereo partly specified), the Increase result in assay [1] is “inactive”. Also, the inhibition result in assay [7] is “inactive”.
With `CNc1nc(SC)nc2c1ncn2[C@H]1C[C@H](OP(=O)(O)O)[C@@H](COP(=O)(O)O)O1`, the half-inhibitory concentration (IC50) on P2Y purinoceptor 1 [4] was found to be 0.362 µM. The compound further registered an Increase in assay [5] of 6%. For the same compound, the inhibition in assay [6] stood at 94%.
At P2Y purinoceptor 1 [4], `CCSc1nc(NC)c2ncn([C@H]3C[C@H](OP(=O)(O)O)[C@@H](COP(=O)(O)O)O3)c2n1` registered an IC50 of 0.98 µM. Besides, the Increase entry in assay [1] is “inactive”. Besides, the inhibition in assay [6] was 94%.
In turn, `CNc1nc(N)nc2c1ncn2[C@@H]1C[C@H](COP(=O)(O)O)[C@@H](OP(=O)(O)O)C1` had an EC50 at P2Y purinoceptor 1 [3] of 6.49 µM. The compound further had an IC50 against P2Y purinoceptor 1 [4] of 5.42 µM. Also, the Increase in assay [5] is 26%. Besides, the inhibition in assay [6] was 74%.
The corresponding values for `CNc1nc(I)nc2c1ncn2[C@H]1C[C@H](OP(=O)(O)O)[C@@H](COP(=O)(O)O)O1` are 4.44 µM, 0.891 µM, 13% and 87%.
On P2Y purinoceptor 1 [4], `C=Cc1nc2c(N)ncnc2n1[C@H]1C[C@H](OP(=O)(O)O)[C@@H](COP(=O)(O)O)O1` registered a half-inhibitory concentration (IC50) of 30.7 µM. The Increase entry in assay [1] is “inactive”. The inhibition in assay [6] was 59%.
At P2Y purinoceptor 1 [3], `Nc1ncnc2c1ncn2[C@H]1C[C@H](OP(=O)(O)O)[C@@H](COP(=O)(O)O)S1` had a concentration for a half-maximal effect (EC50) of 12.2 µM. The Increase in assay [5] is 56%. In addition, the inhibition in assay [6] was determined as 38%.
For `CNc1nc2c(N)ncnc2n1[C@H]1C[C@H](OP(=O)(O)O)[C@@H](COP(=O)(O)O)O1`, the Increase entry in assay [1] is “inactive”. Further, in assay [2], the inhibition entry was “inactive”.
`CCCCCCSc1nc(NC)c2ncn([C@H]3C[C@H](OP(=O)(O)O)[C@@H](COP(=O)(O)O)O3)c2n1` had an IC50 on P2Y purinoceptor 1 [4] of 3.37 µM. Moreover, the Increase entry in assay [1] is “inactive”. Besides, the inhibition in assay [6] was found to be 100%.
The like results for `Nc1nc2c(ncn2[C@H]2C[C@H](OP(=O)(O)O)[C@@H](COP(=O)(O)O)O2)c(=O)[nH]1` were, in that order, 14.9 µM, “inactive” and 93%.
The compound `Nc1ncnc2c1ncn2[C@H]1C[C@H](OP(=O)(O)O)[C@@H](COCP(=O)(O)O)O1` came in with an EC50 at P2Y purinoceptor 1 [3] of 27.7 µM. Moreover, on P2Y purinoceptor 1 [4], the IC50 was determined as 19.6 µM. Moreover, in assay [5], the Increase was determined as 22%. Moreover, the inhibition in assay [6] was determined as 78%.
With `O=c1[nH]c(=O)n([C@H]2C[C@H](OP(=O)(O)O)[C@@H](COP(=O)(O)O)O2)cc1F`, in assay [1], the Increase result is “inactive”. Besides, in assay [7], the inhibition result was “inactive”.
`CCCSc1nc(NC)c2ncn([C@H]3C[C@H](OP(=O)(O)O)[C@@H](COP(=O)(O)O)O3)c2n1`: at P2Y purinoceptor 1 [4], 0.449 µM corresponded to half-maximal inhibition (IC50). Further, the Increase in assay [5] was 7%. In addition, the inhibition in assay [6] was found to be 94%.
